Test results published in the array DNA melting data of Ke et al. (doi:10.1101/2024.01.08.574731).

How the values were obtained:
[1] = melting temperature; fluorescence melt of hairpins on a sequencing array, two-state fit, raised by 9.35 °C to match UV melts; conditions: sodium 0.088 M
Summary of the method: (§1)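 Two-state fits, bootstrapped, provided melting temperature and folding enthalpy from Cy3 fluorescence normalised to pre-quench Cy3 and to control constructs. Library hairpins with annealed Cy3 and quencher oligos were imaged on a sequenced MiSeq flow cell in 50 mM Na-HEPES pH 8.0, 25 mM NaCl, at 2.5 °C intervals up to 60 °C. Four replicates were combined with inverse-variance weighting. A 9.35 °C upward shift was applied to fitted temperatures to match UV melts.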

[2] = folding enthalpy; higher = less favourable; fluorescence melt of hairpins on a sequencing array, two-state fit; conditions: sodium 0.088 M
Summary of the method: as §1

Sequence	Tm [1] [°C]	folding enthalpy [2] [kcal/mol]
GATCCTCACAAGGATC ((((((....))))))	53	-33.6
GATCCTCAGGAGGATC ((((((....))))))	55.2	-30.9
GATCCTCCAAGGATC ((((((...))))))	53.7	-31.8
GATCCTCCCAAGGATC ((((((....))))))	53.1	-43.1
GATCCTCCCGAGGATC ((((((....))))))	56.4	-36.9
GATCCTCCGGAGGATC ((((((....))))))	55.1	-29.5
GATCCTCGTAGGATC ((((((...))))))	54.5	-34.2
GATCCTCTACAGGATC ((((((....))))))	51.8	-31.1
GATCCTCTCCAGGATC ((((((....))))))	50.8	-36.3
GATCCTCTCTAGGATC ((((((....))))))	51.6	-38.2
GATCCTGAAAGGATC ((((((...))))))	65.9	-38.7
GATCCTGAAGAGGATC ((((((....))))))	55.4	-36.2
GATCCTGAGAGGATC ((((((...))))))	50.7	-31.1
GATCCTGCAAAGGATC ((((((....))))))	61.3	-34.6
GATCCTGCGAAGGATC ((((((....))))))	59.5	-42.6
GATCCTGCGGAGGATC ((((((....))))))	50.3	-37.1
GATCCTGGAAAGGATC ((((((....))))))	59.5	-35.6
GATCCTGGACAGGATC ((((((....))))))	57.5	-36.4
GATCCTGTAAGGATC ((((((...))))))	62	-37
GATCCTGTATAGGATC ((((((....))))))	59	-41.6
GATCCTGTCGAGGATC ((((((....))))))	57.2	-36.3
GATCCTGTGTAGGATC ((((((....))))))	52.3	-31.5
GATCCTGTTGAGGATC ((((((....))))))	53.2	-33.9
GATCCTTAGAGGATC ((((((...))))))	50	-28.3

Sequence	Tm [1] [°C]	folding enthalpy [2] [kcal/mol]
GATCCTTATAAGGATC ((((((....))))))	53.9	-36
GATCCTTATAGGATC ((((((...))))))	57.4	-32.5
GATCCTTCAAAGGATC ((((((....))))))	52.9	-33.5
GATCCTTCACAGGATC ((((((....))))))	51.7	-34.7
GATCCTTCCAGGATC ((((((...))))))	57.2	-35.2
GATCCTTCCTAGGATC ((((((....))))))	52.1	-44.7
GATCCTTCGCAGGATC ((((((....))))))	51.2	-37.3
GATCCTTCGTAGGATC ((((((....))))))	53	-33.7
GATCCTTCTCAGGATC ((((((....))))))	50.9	-45
GATCCTTGATAGGATC ((((((....))))))	50.5	-35.4
GATCCTTGCAGGATC ((((((...))))))	57.9	-33.7
GATCCTTGCCAGGATC ((((((....))))))	51.5	-31
GATCCTTGCGAGGATC ((((((....))))))	54.8	-49.1
GATCCTTTAAGGATC ((((((...))))))	55.6	-33.1
GATCCTTTCAAGGATC ((((((....))))))	57.7	-33.3
GATCCTTTCAGGATC ((((((...))))))	57.4	-41.3
GATCCTTTTAAGGATC ((((((....))))))	57.9	-36.6
GATCGAAAAACGATC ((...........))	39.2	-20.3
GATCGAAAAGTCGATC ((((((....))))))	45.9	-28.5
GATCGAACAATCGATC ((((((....))))))	47.4	-31.3
GATCGAACGTTCGATC ((((((....))))))	56.7	-49.3
GATCGAAGCTCGATC ((((((...))))))	49.9	-36
GATCGAAGCTTCGATC ((((((....))))))	56.5	-49.6
GATCGAAGGATCGATC ((((((....))))))	51.4	-22.9

Sequence	Tm [1] [°C]	folding enthalpy [2] [kcal/mol]
GATCGAAGGCTCGATC ((((((....))))))	50.1	-31
GATCGAAGTATCGATC ((((((....))))))	50.9	-31.7
GATCGAATATTCGATC ((((((....))))))	53.3	-44.5
GATCGAATTATCGATC ((((((....))))))	50.7	-38.2
GATCGAATTCTCGATC ((((((....))))))	51.4	-43.3
GATCGACAAGTCGATC ((((((....))))))	58.9	-44.7
GATCGACAATCGATC ((((((...))))))	46.6	-29.4
GATCGACACTCGATC ((((((...))))))	49.9	-30.9
GATCGACAGCTCGATC ((((((....))))))	49.4	-41.2
GATCGACCCCTCGATC ((((((....))))))	51.7	-47.5
GATCGACGGTTCGATC ((((((....))))))	50.7	-39.6
GATCGACTAATCGATC ((((((....))))))	49.9	-30.3
GATCGACTATCGATC ((((((...))))))	49.3	-35.2
GATCGACTGGTCGATC ((((((....))))))	62.7	-37.5
GATCGAGAAGTCGATC ((((((....))))))	55.4	-31.1
GATCGAGATATCGATC ((((((....))))))	58.7	-38.2
GATCGAGCAGTCGATC ((((((....))))))	54.3	-39.7
GATCGAGCGGTCGATC ((((((....))))))	53	-45.7
GATCGAGCTTCGATC ((((((...))))))	51.3	-33.8
GATCGAGGAGTCGATC ((((((....))))))	53.7	-40.2
GATCGAGGCATCGATC ((((((....))))))	58.5	-41.8
GATCGAGTAGTCGATC ((((((....))))))	55.9	-34.3
GATCGAGTCCTCGATC ((((((....))))))	56.2	-45.8
GATCGAGTGTCGATC ((((((...))))))	49.8	-37.6

Sequence	Tm [1] [°C]	folding enthalpy [2] [kcal/mol]
GATCGAGTGTTCGATC ((((((....))))))	51.9	-34.8
GATCGATAACTCGATC ((((((....))))))	49.3	-36.3
GATCGATATTCGATC ((((((...))))))	52.6	-30.3
GATCGATCCGTCGATC ((((((....))))))	53.6	-44.8
GATCGATCGGTCGATC ((((((....))))))	52	-41.6
GATCGATCTGTCGATC ((((((....))))))	53.1	-45.2
GATCGATCTTTCGATC ((((((....))))))	53.1	-48.8
GATCGATGACTCGATC ((((((....))))))	49.5	-30.5
GATCGATGATCGATC ((((((...))))))	50.7	-22.2
GATCGATGTGTCGATC ((((((....))))))	57.9	-40.2
GATCGCAATAGCGATC ((((((....))))))	68.4	-26
GATCGCAATGCGATC ((((((...))))))	68.5	-33
GATCGCAATTGCGATC ((((((....))))))	67.8	-31.1
GATCGCACCCGCGATC ((((((....))))))	67.6	-38.9
GATCGCACGAGCGATC ((((((....))))))	68.4	-31.7
GATCGCACGTGCGATC ((((((....))))))	68.8	-40.4
GATCGCAGCGGCGATC ((((((....))))))	68.4	-28.8
GATCGCAGCTGCGATC ((((((....))))))	69.3	-41
GATCGCCAAGCGATC ((((((...))))))	67.5	-29.8
GATCGCCAATGCGATC ((((((....))))))	65.3	-38.1
GATCGCCCAAGCGATC ((((((....))))))	66.7	-23
GATCGCCCGAAAGGGATC (((..(((....))))))	34.5	-14.6
GATCGCCCTAGCGATC ((((((....))))))	69.1	-34.4
GATCGCCGCTGCGATC ((((((....))))))	66.9	-38.5
